Only some compounds are listed: those with a hit (about 2.6% of all), similar ones and a draw of the others.
PRMT1 FP inh: PRMT1 (human) inhibition, primary screen. recombinant PRMT1, activity-based probe fluorescence polarization. inhibition, % at 2.79 µM. AID 652257. 1.3% of 370,000 active;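 active means inhibition above about 21% made by adding two undisclosed values, limit read from the data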
TDP2 absorb: blocks human TDP2 phosphodiesterase activity; inhibition, % at 12.8 µM; recombinant TDP2, T5PNP hydrolysis, p-nitrophenol absorbance 415 nm; 0.34% of 370,000 active; AID 720702;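 active means inhibition above the mean of all tested compounds plus 3 SD, set per campaign, cut at about 25% in these data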;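 further: 0% = DMSO with enzyme and 100% = buffer with substrate but no TDP2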
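Evaluation: % inhibition relative to enzyme-containing and enzyme-free wells. Material: recombinant human TDP2. Benchmarks: enzyme-free and DMSO wells. Timing: enzyme reaction with compound for 2 h at 37 °C. Compound dosing: 12.8 µM only. Measured by: p-Nitrophenol epi absorbance. Reagent: T5PNP substrate at 5 mM, a TopII-DNA adduct mimic. Replication: single well per compound.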
GSTO1 counter: counter-screen for RBBP9 inhibitors: inhibitors of human GSTO1. P78417. recombinant GSTO1, activity-based probe fluorescence polarization. inhibition, % at 5.96 µM. 1.1% of 300,000 active. AID 1974;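 active means inhibition above the campaign mean inhibition plus 3 SD, cut at about 35% in these data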;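 further: 0% = GSTO1-1 with DMSO and 100% = wells lacking GSTO1-1 enzyme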
PAD4 inh: blocks human protein arginine deiminase 4. Q9UM07. recombinant PAD4, RCA probe fluorescence polarization. inhibition, % at 6.36 µM. 0.41% of 330,000 active. AID 485272;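 active means percent inhibition above a cutoff equal to the mean of all tested compounds plus 3 SD, cut at about 15% in these data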;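 further: 0% = PAD4 with RCA probe and DMSO and 100% = probe without PAD4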
Apaf-1 inh: human Apaf-1 inhibition. reconstituted apoptosome caspase-3 activity, DEVD-Rh110 fluorescence. 0.71% of 330,000 active. AID 489030. O14727. inhibition, % at 20 µM; active means inhibition of at least 40% at 20 µM;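 further: plate controls were DMSO wells for no effect and DEVD-CHO caspase inhibitor wells for full effect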
Target sequence (O14727 whole entry, looked up): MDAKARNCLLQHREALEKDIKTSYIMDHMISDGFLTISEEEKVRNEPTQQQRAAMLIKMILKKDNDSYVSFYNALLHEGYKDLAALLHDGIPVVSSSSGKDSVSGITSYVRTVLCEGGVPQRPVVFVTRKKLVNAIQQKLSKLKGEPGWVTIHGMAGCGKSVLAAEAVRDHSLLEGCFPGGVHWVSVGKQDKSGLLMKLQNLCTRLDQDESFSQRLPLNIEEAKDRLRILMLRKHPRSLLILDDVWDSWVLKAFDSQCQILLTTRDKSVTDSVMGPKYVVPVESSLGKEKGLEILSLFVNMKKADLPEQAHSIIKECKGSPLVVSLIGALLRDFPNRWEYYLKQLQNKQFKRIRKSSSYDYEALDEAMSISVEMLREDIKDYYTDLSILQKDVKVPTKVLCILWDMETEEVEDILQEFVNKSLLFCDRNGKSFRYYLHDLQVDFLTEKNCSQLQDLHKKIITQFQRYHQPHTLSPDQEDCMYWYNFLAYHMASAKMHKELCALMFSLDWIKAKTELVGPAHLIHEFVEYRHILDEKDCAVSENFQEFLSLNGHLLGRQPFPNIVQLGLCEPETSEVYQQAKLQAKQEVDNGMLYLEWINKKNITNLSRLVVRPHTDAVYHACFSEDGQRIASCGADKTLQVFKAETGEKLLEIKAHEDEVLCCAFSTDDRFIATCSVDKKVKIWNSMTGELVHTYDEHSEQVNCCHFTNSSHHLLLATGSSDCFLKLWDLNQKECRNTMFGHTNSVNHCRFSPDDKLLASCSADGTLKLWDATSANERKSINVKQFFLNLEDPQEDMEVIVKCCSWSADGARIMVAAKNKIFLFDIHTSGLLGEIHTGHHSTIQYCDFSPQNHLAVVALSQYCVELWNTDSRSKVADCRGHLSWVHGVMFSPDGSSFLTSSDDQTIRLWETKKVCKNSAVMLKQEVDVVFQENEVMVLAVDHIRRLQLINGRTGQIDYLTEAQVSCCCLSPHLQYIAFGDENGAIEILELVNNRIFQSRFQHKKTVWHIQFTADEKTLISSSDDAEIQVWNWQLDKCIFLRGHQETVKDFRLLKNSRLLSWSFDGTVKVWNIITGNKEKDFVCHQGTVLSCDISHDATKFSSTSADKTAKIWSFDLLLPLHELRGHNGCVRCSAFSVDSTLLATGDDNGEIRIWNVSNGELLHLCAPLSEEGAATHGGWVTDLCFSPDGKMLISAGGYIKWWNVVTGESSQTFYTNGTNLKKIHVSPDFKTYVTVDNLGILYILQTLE
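Medium: Hepes buffer, pH 7.5 / System: biochemical Apaf-1 apoptosome reconstitution / Measured by: Rh110 fluorescence, excitation 480 nm, emission 540 nm / Times: compound with Apaf-1, dATP, procaspase-3 30 min, then 50 min reaction, room temperature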
PRMT1 inh conf: confirmation of human PRMT1 inhibitors. shares compounds with PRMT1 FP inh. recombinant His-PRMT1, activity-based probe fluorescence polarization. inhibition, % at 2.79 µM. 42% of 3,300 active;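 active means mean inhibition across replicates above the hit cutoff derived for the earlier primary screen, cut at about 22% in these data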
Starred values were filed as active, the others as inactive; · = no result shown.

SMILES	PRMT1 FP inh	TDP2 absorb	GSTO1 counter	PAD4 inh	Apaf-1 inh	PRMT1 inh conf
O=c1sc(/C=N/Nc2ccccc2)c(Cl)n1Cc1ccccc1	59*	7	-2	-2	3	6
O=C(CSCc1ccccc1)Nc1ccccc1C(=O)Nc1ccc(C(=O)O)cc1	-6	-13	-2	-8	-1	·
COc1cc2[nH]c(=O)n(C3CCCCC3)c(=O)c2cc1OC	-3	-19	-2	-1	-3	·
Cc1[nH]c(=S)c(C#N)c2c1CCCC2	40*	0	12	-7	-1	19
Cc1nc(C)c(CCNC(=O)c2ccc(C(F)(F)F)cc2)s1	1	1	-2	1	-6	·
CC(=C/c1ccccc1)/C=N/n1c(-c2ccco2)n[nH]c1=S	32*	12	12	3	9	18
CS(=O)(=O)c1ccc(S(=O)CC(=O)OCc2ccccc2)c([N+](=O)[O-])c1 (centres undefined)	66*	-10	·	·	·	34*
CCn1c2ccccc2c2cc(NC(=O)CSc3nnc(-c4ccccc4)n3Cc3ccco3)ccc21	80*	-7	·	·	·	65*
C=CCn1c(SC(F)F)nc2scc(-c3ccco3)c2c1=O	64*	-12	4	-6	17	-1
O=C(NC1CCCC1)C(C1CC1)n1c(-c2ccnc3ccccc23)nc2ccccc21 (centres undefined)	-2	-2	·	·	·	·
O=C(O)c1ccc(-n2[nH]c3c(c2=O)CCCC3)cc1	0	7	6	0	2	·
COc1ccc(/C=N/n2c(C)nc3c([nH]c4ccccc43)c2=O)cc1CN1CCCC(C)(C)C1	2	-3	7	0	14	·
Clc1cccc(Cc2c(-c3ccco3)nc3ccc(Cl)cn23)c1	47*	-8	·	·	·	17
COc1cccc(C2CC(=O)N3CN(c4cccc(Cl)c4C)CSC3=C2C#N)c1OC (centres undefined)	29*	-3	2	2	1	54*
COc1cccc(-n2c(=S)sc3c(=O)n(-c4ccccc4OC)c(=S)[nH]c32)c1	82*	-2	10	1	0	21
O=[N+]([O-])c1cccc(/C=N/Nc2nc(NCc3ccccc3)nc(N3CCOCC3)n2)c1O	-3	-3	3	-8	11	·
CCN(CC)C(=O)c1sc2nc(-c3cccs3)cc(-c3ccc(Cl)cc3)c2c1N	15	6	1	5	9	·
O=S(=O)(O)c1cc(O)c(N=Nc2ccc(O)cc2O)c2ccccc12	44*	16	·	·	·	43*
C[C@@H](c1ccccc1)N1C[C@@H](COCc2ccccc2)Oc2cc(N3CC[C@H](O)C3)ccc2S1(=O)=O	-2	5	·	·	·	·
S=c1[nH]nc(-c2ccco2)n1/N=C/c1cccs1	0	-9	9	3	8	·
CC(C)C(c1nnnn1Cc1ccc(F)cc1)N1CCN(c2ccc(O)cc2)CC1 (centres undefined)	28*	4	22	-14	7	1
Cc1cc(C)cc(OCC(=O)Nc2nc(-c3cccnc3)cs2)c1	35*	-5	2	-3	-8	13
Cc1cc(C)c(S(=O)(=O)NCC23C=CC(O2)C2C(=O)N(c4ccccc4)C(=O)C23)c(C)c1 (centres undefined)	54*	0	2	1	11	4
CCCOc1ccccc1NC(=O)/C=C/C(N)=O	59*	-8	6	-1	-6	36*
Cc1c(C(=O)NCc2ccc3c(c2)OCO3)sc2nc(-c3ccc(F)cc3)cn12	29*	-1	3	-2	7	1
SMILES	PRMT1 FP inh	TDP2 absorb	GSTO1 counter	PAD4 inh	Apaf-1 inh	PRMT1 inh conf
CC(=O)OCCNc1cc(Sc2nc3ccccc3[nH]2)c2nonc2c1[N+](=O)[O-]	92*	3	18	-11	·	52*
COc1ccc(C2CCC3(CCC(=O)N3CCOC(=O)NCc3ccc(Cl)cc3)CC2)cc1 (centres undefined)	2	4	·	·	·	·
O=C(CN1CC[n+]2c(-c3cccs3)csc21)c1ccc(-c2ccccc2)cc1	32*	-4	-1	2	34	40*
Cc1ccccc1Cn1cc(COC(=O)NCCc2ccccc2)nn1	-2	5	·	·	·	·
CCOC(=O)C1=NOC(C(C)=O)(C(=O)N2CCOCC2)C1 (centres undefined)	-1	-1	·	·	·	·
COc1ccc(/C=N/n2c(-c3ccccc3)n[nH]c2=S)cc1	2	1	5	0	-3	·
CCCCCCCCN1C(=O)[C@@H](CC(=O)NCc2ccc(C)o2)C[C@@]2(C(=O)OC)C1=C[C@H](C(C)C)O[C@@H]2C1CC1	0	-9	·	·	·	·
N/C(=N\O)c1cn(Cc2ccccc2Cl)c2ccccc12	-3	12	0	0	1	·
COc1ccc2c(c1)C[C@@H](CON1C(C)(C)CCCC1(C)C)N2S(=O)(=O)c1ccc(C)cc1	-3	-5	·	·	·	·
CCOC(=O)c1cc(CC)sc1N1C(=O)CC(Sc2ccccc2C(=O)O)C1=O (centres undefined)	54*	7	7	9	14	56*
CC(=O)c1ccc(NC(=S)NCCc2ccc(S(N)(=O)=O)cc2)cc1	-2	6	5	-5	-5	·
Cc1nc2ccccc2c(=O)n1/N=C/c1ccccc1	-2	7	6	-2	-3	·
O=C(NC1CCCCC1)C(c1ccc(-c2ccccc2)cc1)n1c(=O)c(-c2ccco2)nc2ccccc21 (centres undefined)	-1	-7	·	·	·	·
O=C(Nc1ccccc1F)NC1CCN(Cc2nnnn2Cc2ccc(F)cc2)CC1	-2	4	1	-3	4	·
CCC1C(c2ccccc2)=CCC(C(=O)O)C1C (centres undefined)	9	-14	·	·	·	·
O=C(CNCC1CCCO1)N1CCCc2ccccc21 (centres undefined)	-5	15	0	0	-6	·
Cc1ccc(C2CCC3(CCC(=O)N3CCOC(=O)Nc3cccc(C#N)c3)CC2)cc1 (centres undefined)	-2	6	·	·	·	·
O=C(Nc1ccc(Cl)c(Cl)c1)N[C@@H]1CC[C@@H](CCn2cc(C3CCCCC3)nn2)O[C@@H]1CO	0	1	·	·	·	·
Cc1ccc(N2C(=O)N(CC(=O)Nc3cccc(Cl)c3)C(=O)C2C)cc1 (centres undefined)	0	0	8	0	12	·
O=C1CC(NCCc2ccccc2)C(=O)N1CCc1ccccc1 (centres undefined)	38*	4	-8	5	7	0
Cc1ccccc1C(=O)NNc1ccc(-c2csnn2)cc1	27*	0	11	0	1	7
Cc1ccccc1-n1c(O)cc(=O)[nH]c1=S	28*	4	-12	-6	-11	2
O=C(/C=C/c1ccco1)Nc1ccc(S(=O)(=O)N2CCOCC2)cc1	1	-2	3	-4	-5	·
O=C(CC(Sc1ccc(Br)cc1)C(=O)O)c1ccc(F)cc1 (centres undefined)	80*	-7	-1	1	10	88*
N#Cc1c(-c2cccc(Br)c2)cc(-c2ccco2)[nH]c1=O	33*	-9	-25	-10	20	10
O=C(Nc1ccc(S(=O)(=O)NC2=NCCCCC2)cc1)c1cccs1	70*	-5	·	-1	-11	-4
